Measurements reported in ChEMBL document CHEMBL1147430, “Inhibition of alpha-chymotrypsin with thiol-bearing substrate analogues in the presence of zinc ion” (Bioorg Med Chem Lett, 2004).
Calls of active or inactive are those of the source. The calls are words filed in the database; no cut-off is given here.

Columns and labels:
Chymotrypsinogen B [1] = biological target: T1, Chymotrypsinogen B (Homo sapiens, UniProt P17538); assay: Inhibitory activity against chymotrypsinogen in the presence of Zn(II) (500 uM)
T1 sequence (P17538 34-164 limits assumed, other chains not shown): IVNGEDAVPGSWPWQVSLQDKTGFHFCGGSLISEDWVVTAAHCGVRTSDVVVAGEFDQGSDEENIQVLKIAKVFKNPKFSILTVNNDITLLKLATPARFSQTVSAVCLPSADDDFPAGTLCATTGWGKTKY
T1 sequence (P17538 167-263 limits assumed, other chains not shown): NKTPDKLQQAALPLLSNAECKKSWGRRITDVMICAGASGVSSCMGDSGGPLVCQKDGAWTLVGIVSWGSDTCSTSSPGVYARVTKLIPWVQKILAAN
Procedure, shortened: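 Alpha-chymotrypsin at a final 0.4 μg/mL is added to a mix of Suc-AAPF-pNA (300 μM), ZnCl2 (500 μM) and varied inhibitor concentrations in pH 7.5 buffer (50 mM CaCl2, 50 mM Tris). Initial rates are followed at 405 nm at 25 °C. IC50 is read from a plot of % residual activity versus inhibitor concentration.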

Chymotrypsinogen B [2] = biological target: T1, Chymotrypsinogen B; assay: Inhibitory activity (up to 2 mM) against chymotrypsinogen in the absence of Zn(II); no inhibition

Structure (SMILES) | IC50 (Chymotrypsinogen B [1]) [µM] | inhibition (Chymotrypsinogen B [2])
CC(=O)N[C@H](CS)Cc1ccccc1 | > 800 | inactive
O=C(N[C@H](CS)Cc1ccccc1)c1ccccc1 | 23 | inactive
O=C(N[C@H](CS)Cc1ccccc1)OCc1ccccc1 | 3.8 | inactive

The remaining lines, values ahead:

IC50 (Chymotrypsinogen B [1]) [µM] | inhibition (Chymotrypsinogen B [2]) | Structure (SMILES)
> 3000 |  | O=C(N[C@H](CO)Cc1ccccc1)OCc1ccccc1
6 | inactive | O=C(N[C@@H](CS)Cc1ccccc1)OCc1ccccc1
> 3000 | inactive | O=C(N[C@@H](CO)Cc1ccccc1)OCc1ccccc1
8 | inactive | O=C(N[C@H](CS)Cc1ccccc1)[C@@H]1CCCN1C(=O)OCc1ccccc1
